CHOP UPR activ: apoptotic UPR (CHOP) activation; 0.34% of 330,000 active; activation, % at 10 µM; CHO-CHOP luciferase reporter, luminescence; percent of tunicamycin response over DMSO baseline;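 active means at 10 µM dose, activation of 40% or more, normalized to positive control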;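 further: 100% = tunicamycin at 10 µg/mL and 0% = DMSO alone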
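System: CHO-CHOP luciferase reporter cell line; amount: 500 cells/well; buffer or medium: F12 medium containing 10% fetal bovine serum; incubation: 6 h compound exposure at 37 °C after overnight seeding; measured by: luciferase luminescence after 10 min with Steady-Glo reagent; evaluation: % reporter activation, DMSO baseline versus tunicamycin full activation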
Jurkat NFkB inh: lowers PMA/ionomycin-induced NF-kB signal in Jurkat cells; PMA/ionomycin-induced NF-kB luciferase reporter, luminescence; inhibition, % at 4 µM; 0.53% of 330,000 active; in the data active means inhibition above about 50%
CHOP inh: CHOP inhibition in unfolded protein response; CHO-K1 CHOP-promoter luciferase, tunicamycin-induced, 15-18 h; inhibition, % at 10 µM; AID 2732; 3.8% of 220,000 active;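 active means compounds that reduced the stress-induced luciferase reporter signal by more than about 70% of percent inhibition, limit read from the data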;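 further: 0% = tunicamycin plus vehicle and 100% = wells without tunicamycin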
697 NFkB inh: lowers PMA/ionomycin-induced NF-kB signal in 697 B cells | inhibition, % at 4 µM | 697 B-cell NF-kB luciferase reporter, 16 h | 0.33% of 330,000 active; in the data active means inhibition above about 35%
UPR XBP1 act: adaptive UPR (XBP1) activation; CHO-XBP1 luciferase reporter, IRE1-XBP1 UPR activation, luminescence; percent of tunicamycin response, DMSO as zero; activation, % at 20 µM; 0.33% of 330,000 active;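 active means versus positive control, 20 µM dose yields 30% or more activation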;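 further: 100% = tunicamycin at 10 µg/mL and 0% = DMSO only wells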
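incubation = overnight seeding at 37 °C, 6 h compound treatment at 37 °C | assay system = CHO-XBP1 cells stably carrying IRE1-XBP1-driven luciferase reporter | input = 1000 cells per well | detection = luciferase luminescence | dosing = single point, 20 µM final compound, 1% DMSO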
Gli-Sufu block: blocks Gli-Sufu signaling in a luciferase reporter. inhibition, % at 5 µM. Sufu-KO-LIGHT fibroblasts, Gli luciferase reporter luminescence. AID 588413. 0.74% of 340,000 active;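 active means inhibition above about 55%, limit read from the data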;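 further: 0% = DMSO-treated cells and 100% = wells with medium but no cells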
The depositor's hits bear a star. Most compounds without a hit are left out; they make up all but 3.9% or so of the library.

`Cc1cccc(C)c1Nc1c(-c2ccccn2)nc2ccccn12` gave CHOP UPR activ 8.4, Jurkat NFkB inh 0.7, CHOP inh 71.4*, 697 NFkB inh -2.7, UPR XBP1 act 3.9 and Gli-Sufu block 19.6.
`CNC(=S)N(CCCO)Cc1cc2cc3c(cc2[nH]c1=O)OCO3` gave CHOP UPR activ -1.2, Jurkat NFkB inh 10.3, 697 NFkB inh 13.2, UPR XBP1 act 3.5 and Gli-Sufu block -1.1.
CCCCCC(=O)N/N=C/c1ccc([N+](=O)[O-])o1 was read as CHOP UPR activ 1.0, Jurkat NFkB inh 1.6, CHOP inh -39.2, 697 NFkB inh -6.6, UPR XBP1 act 2.1 and Gli-Sufu block -1.0.
`CC(C)c1ccc(OCc2nc(-c3ccccn3)no2)c(Br)c1` gave CHOP UPR activ 0.5, Jurkat NFkB inh -131.2, CHOP inh 70.6*, 697 NFkB inh -234.3, UPR XBP1 act -1.8 and Gli-Sufu block -89.7.
`O=C(Nc1ccc2oc(-c3cccc(F)c3)nc2c1)c1ccccc1F` gave CHOP UPR activ 6.8, Jurkat NFkB inh -43.9, CHOP inh 72.6*, 697 NFkB inh -75.7, UPR XBP1 act 10.0 and Gli-Sufu block -96.0.
For CC(C)Cn1c(SC(C)C(=O)NC2CC2)nnc1-c1ccccc1F (centres undefined) the results were CHOP UPR activ 0.2, Jurkat NFkB inh -1.6, 697 NFkB inh -39.3, UPR XBP1 act 1.0 and Gli-Sufu block -9.3.
`Cc1ccc(Cn2nc(-c3ccccc3)nc2-c2ccccc2)cc1` gave CHOP UPR activ 2.1, Jurkat NFkB inh -42.2, CHOP inh 75.3*, 697 NFkB inh -67.9, UPR XBP1 act 1.0 and Gli-Sufu block -38.2.
CS(=O)(=O)c1ccc2nc(NC(=O)Nc3cccc(Cl)c3)sc2c1 was read as CHOP UPR activ 5.9, Jurkat NFkB inh -43.9, CHOP inh 92.3*, 697 NFkB inh -66.9 and UPR XBP1 act 21.4.
Screening CSc1nnc2n(-c3ccc(C)cc3)c(=O)c3c4c(sc3n12)COC(C(C)C)C4 (centres undefined) returned CHOP UPR activ 3.0, Jurkat NFkB inh 19.6, CHOP inh 80.9*, 697 NFkB inh 3.7 and UPR XBP1 act 5.6.
`CN(CC(=O)Nc1ccccc1Cl)C(=O)COC(=O)CN1C(=O)NC2(CCCC2)C1=O` gave CHOP UPR activ -2.1, Jurkat NFkB inh -3.1, 697 NFkB inh -11.0, UPR XBP1 act -4.3 and Gli-Sufu block -14.2.
O=C(Cn1nc(-c2ccccc2)ccc1=O)Nc1ccc(NC(=O)c2ccccn2)cc1 was read as CHOP UPR activ 21.8, Jurkat NFkB inh -1.5, CHOP inh 93.7*, 697 NFkB inh -8.0, UPR XBP1 act 27.8 and Gli-Sufu block -2.9.
CNc1cc(CSC)nc(SCc2ccc(Cl)cc2Cl)n1 was read as CHOP UPR activ 0.2, Jurkat NFkB inh -15.5, CHOP inh 76.8*, 697 NFkB inh 3.9, UPR XBP1 act 3.2 and Gli-Sufu block 2.8.
For Oc1ccccc1C(Nc1nccs1)c1ccc2cccnc2c1O (centres undefined) the results were CHOP UPR activ 0.4, Jurkat NFkB inh 7.6, CHOP inh 71.2*, 697 NFkB inh -44.9, UPR XBP1 act 1.6 and Gli-Sufu block 8.2.
Screening CCCN(C(=O)c1ccco1)c1nnc(-c2ccncc2)s1 returned CHOP UPR activ -1.2, Jurkat NFkB inh -35.8, CHOP inh 9.0, 697 NFkB inh -7.1, UPR XBP1 act 0.5 and Gli-Sufu block 1.7.
Nc1nc(SCc2ccc(Cl)cc2Cl)c2ncn(C3OC(CO)C(O)C3O)c2n1 (centres undefined) was read as Gli-Sufu block 3.0.
`COc1cc2nc(NC(=O)c3ccc(Cl)cc3)[nH]c(=O)c2cc1OC` gave CHOP UPR activ -0.3, Jurkat NFkB inh -0.3, CHOP inh 72.5*, 697 NFkB inh 1.2, UPR XBP1 act -2.5 and Gli-Sufu block 6.7.
For CCc1c(C(=O)Nc2ccccc2C(N)=O)csc1C the results were CHOP UPR activ 1.4, Jurkat NFkB inh -36.3, 697 NFkB inh -63.9, UPR XBP1 act 1.9 and Gli-Sufu block -40.4.
`COc1ccc(NC(=O)CCNS(=O)(=O)c2cc(Br)ccc2Br)cc1S(N)(=O)=O` gave CHOP UPR activ -1.6, Jurkat NFkB inh -5.6, 697 NFkB inh -7.6, UPR XBP1 act -1.6 and Gli-Sufu block -12.5.
CCN(CC)c1nc2ccccc2[nH]c1=O was read as CHOP UPR activ 1.2, Jurkat NFkB inh -0.5, CHOP inh -6.8, 697 NFkB inh 14.9, UPR XBP1 act 0.9 and Gli-Sufu block -6.8.
Screening CCOC(=O)c1sc(Nc2ccc(OCC)cc2)nc1C returned CHOP UPR activ 1.6, Jurkat NFkB inh -8.0, CHOP inh 73.2*, 697 NFkB inh 5.7, UPR XBP1 act 4.9 and Gli-Sufu block -17.2.
O=C(COC(=O)c1cn(-c2ccccc2)nc1-c1ccccc1)Nc1ncc(Cl)cc1Cl was read as CHOP UPR activ -1.5, Jurkat NFkB inh 12.6, CHOP inh 77.3*, 697 NFkB inh 19.8, UPR XBP1 act -3.9 and Gli-Sufu block 12.2.
For Cc1ccc2oc(=O)cc(/C=C/c3ccccc3)c2c1 the results were CHOP UPR activ 0.6, Jurkat NFkB inh -11.8, CHOP inh 75.7*, 697 NFkB inh -25.2, UPR XBP1 act 0.1 and Gli-Sufu block -3.4.
COc1cccc(NC(=O)C2CCCN(S(=O)(=O)c3cccc4nsnc34)C2)c1 (centres undefined) was read as CHOP UPR activ -0.9, Jurkat NFkB inh -18.8, CHOP inh 67.9, 697 NFkB inh -5.1, UPR XBP1 act -2.0 and Gli-Sufu block -8.0.
O=C1CNC(=S)N1C1CCCCCC1 was read as CHOP UPR activ -1.3, Jurkat NFkB inh 10.5, 697 NFkB inh 8.8, UPR XBP1 act -3.9 and Gli-Sufu block -7.1.
`Cc1cccc(N2CCN(CC(=O)NCC3CCCCC3)CC2)c1C` gave CHOP UPR activ -0.3, Jurkat NFkB inh -24.1, CHOP inh 75.8*, 697 NFkB inh -21.1, UPR XBP1 act -4.7 and Gli-Sufu block 10.3.
`CC(=O)Nc1ccc(NC(=O)C(C)OC(=O)CCSc2ccccc2Cl)cc1` (centres undefined) gave CHOP UPR activ -0.7, Jurkat NFkB inh -13.1, 697 NFkB inh 20.0, UPR XBP1 act 2.6 and Gli-Sufu block 3.8.
`O=C1c2cccc3cccc(c23)C(=O)N1CCN1CCN(C(=S)Nc2ccc(F)cc2)CC1` gave CHOP UPR activ 43.0*, Jurkat NFkB inh -12.6, CHOP inh 22.3, 697 NFkB inh -50.0 and UPR XBP1 act 26.4.
COC(=O)c1cc(OC)c(OC)cc1NCC(=O)Nc1ccc(C)cc1 was read as CHOP UPR activ 1.5, Jurkat NFkB inh 5.1, CHOP inh 9.5, 697 NFkB inh 2.2, UPR XBP1 act -1.1 and Gli-Sufu block -4.5.

Bioassay records (PubChem)
